High-throughput results: PubChem, several laboratories
T cruzi inh: T. cruzi replication inhibition; T. cruzi beta-gal in NIH3T3, luminescence, 90 h; AID 1885; inhibition, % (test concentration not listed); 300,000 compounds, 1.4% hits;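 active means mean inhibition across valid replicates above about 55%, limit read from the data; inconclusive means mean below that limit but half or more replicates reach it; inactive means mean below it, under half of replicates reach it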;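 further: signal also drops with host cell toxicity which is not excluded here; 0% = plate median of DMSO wells and 100% = zero luminescence signal; higher percent means less beta-gal luminescence so fewer parasites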
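Test system: β-gal T. cruzi (Tulahuen C4) inside NIH/3T3 cells / Quantity: 5,000 cells/well / Measured by: luminescence from GalScreen with 0.05% NP40, read after 60 min / Medium: DMEM plus 2% FBS / Measure: parasite load inhibition, % / Reagent: Tulahuen C4 trypomastigotes, 5000/well / Schedule: co-culture of at least 90 h after 3 h attachment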
Lmaj promast: reduces viability of Leishmania major promastigotes; inhibition, % at 10 µM; 200,000 compounds, 9% hits; resazurin fluorescence viability; in the data active means inhibition above about 50%;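 further: promastigotes grown with compound for 44 hours at 28 °C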
CHOP UPR activ: activators of apoptotic arm of unfolded protein response (CHOP). activation, % at 10 µM. CHO-CHOP luciferase reporter, UPR activation, luminescence; percent of tunicamycin response over DMSO baseline. AID 449763. 330,000 compounds, 0.34% hits;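 active means at 10 µM dose, activation of 40% or more, normalized to positive control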;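 further: 100% = tunicamycin at 10 µg/mL and 0% = DMSO alone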
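System: CHO-CHOP luciferase reporter cell line | Buffer or medium: F12 medium containing 10% fetal bovine serum | Doses: One dose, 10 µM in 0.5% DMSO | Times: 6 h compound exposure at 37 °C after overnight seeding | Signal: Luciferase luminescence | Read-out: % activation vs tunicamycin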
CHOP inhibitor: blocks CHOP induction under ER stress. CHO-K1 CHOP-promoter luciferase, tunicamycin-induced, 15-18 h. 220,000 compounds, 3.8% hits. AID 2732. inhibition, % at 10 µM;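 active means compounds that reduced the stress-induced luciferase reporter signal by more than about 70% of percent inhibition, limit read from the data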;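 further: 0% = tunicamycin plus vehicle and 100% = wells without tunicamycin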
UPR XBP1 act: adaptive UPR (XBP1) activation; activation, % at 20 µM; 330,000 compounds, 0.33% hits; CHO-XBP1 luciferase reporter, IRE1-XBP1 UPR activation, luminescence; percent of tunicamycin response, DMSO as zero; AID 463104;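 active means versus positive control, 20 µM dose yields 30% or more activation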;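 further: 100% = tunicamycin at 10 µg/mL and 0% = DMSO only wells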
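Material – CHO cell line with stable XBP1 luciferase reporter · Buffer or medium – F12 plus 10% FBS · Compound – single point, 20 µM final compound, 1% DMSO · Schedule – 16-18 h cell attachment at 37 °C, then 6 h compound exposure · Signal – Steady-Glo luminescence read · Benchmarks – high control tunicamycin 10 µg/mL final, low control DMSO vehicle only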
Dynein transport: dynein cargo transport inhibition. z-score, hits read low. 220,000 compounds, 0.47% hits. 3617.4 mouse cells, GR-EGFP nuclear translocation imaging; test concentration mostly 20 µM; stimulated with dexamethasone, 1 µM; active compounds read low. AID 1381;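 active means plate z-score of nuclear minus cytoplasmic receptor signal below a set negative limit, without overly bright fluorescence or cell loss, cut at about -3.5 in these data, passing the limit was not always enough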;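 further: z-score of nuclear minus cytoplasmic ring GR-EGFP intensity difference per well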
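Buffer or medium: tet-free, stripped-serum medium; reagent: dexamethasone at 1.0 µM final, 30 min; incubation: 48 h induction, 1 h compound, 30 min dex at 37 °C; measured by: formaldehyde fixation, Hoechst nuclear stain, 10x automated fluorescence imaging; read-out: nuclear-to-cytoplasmic GR-EGFP distribution per well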
CHOP inh conf: confirmation of CHOP induction inhibitors; shares compounds with CHOP inhibitor; CHO-CHOP promoter luciferase reporter, tunicamycin-induced, luminescence; inhibition, % at 10 µM; 2,100 compounds, 45% hits; AID 504437;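 active means mean of three repeat readings of reporter signal inhibition above a set limit, cut at about 70% in these data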;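 further: 0% = tunicamycin plus vehicle and 100% = wells lacking tunicamycin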
* hit, by the source's call; ? = inconclusive; · = no result given. The entries come from a sample that favours hits as a whole.

SMILES	T cruzi inh	Lmaj promast	CHOP UPR activ	CHOP inhibitor	UPR XBP1 act	Dynein transport	CHOP inh conf
O=[N+]([O-])c1cc(S(=O)(=O)C(F)(F)F)ccc1Sc1nc2ccccc2s1	48	101*	20	107*	-14	-3.4	-28
O=C(CSc1nc(C2CC2)nc2c1cnn2-c1ccccc1)Nc1c[nH]c(=O)[nH]c1=O	-8	12	1	96*	12	0.27	48
C[C@H](NC(=O)c1nc[nH]c1C(=O)N[C@@H](Cc1ccccc1)C(=O)OC(C)(C)C)C(=O)OC(C)(C)C	25	·	0	97*	-4	-0.31	100*
COc1ccc(N2CCN(C(=O)c3ccc(COc4ccc([N+](=O)[O-])cc4)o3)CC2)cc1	19	·	2	·	-6	·	·
Cc1noc(C)c1NC(=O)N(C)C[C@@H]1Oc2ccc(NC(=O)C3CCCCC3)cc2C(=O)N([C@@H](C)CO)C[C@H]1C	·	·	-1	·	1	·	·
Cc1ccc(C(=O)Nc2sc3c(c2C(=O)NCc2ccco2)CCCC3)cc1	-6	6	2	104*	25	1.3	-105
C[C@H](NC(=O)c1[nH]cnc1C(=O)Nc1ccc(CNC(=O)OC(C)(C)C)cc1)C(=O)OC(C)(C)C	36	·	3	98*	2	-0.4	78*
COc1ccc(N=c2ssnc2Cl)cc1	4	-6	5	109*	-3	-3.8*	2
CCN(C(=O)c1cc2c(=O)[nH]c3ccc(C)cc3c2s1)c1cccc(C)c1	56*	·	2	98*	10	-1.1	18
Cn1c(=O)c2c(nc(Sc3ncnn3CC(=O)NC(C)(C)C)n2C)n(C)c1=O	-8	-5	1	100*	-3	1.4	15
O=C(Nc1nc2ccccc2n1Cc1ccc(Cl)cc1)c1ccco1	76*	14	1	103*	-1	0.74	-53
C=CCC(c1ccccc1)N(C(C)=O)c1ccco1 (stereo unspecified)	-6	0	-1	2	-3	0.26	·
CC1CCN(S(=O)(=O)c2ccc(C(=O)Nc3sccc3C(N)=O)cc2)CC1	12	2	5	97*	0	0.03	58
CCCCc1nc2ccccc2c(=O)n1NC(=O)c1c(O)c2ccccc2n(C)c1=O	-10	73*	12	98*	2	-0.016	92*
O=C1OC(OC2CCCCC2)(c2ccccc2)c2ccccc21 (stereo unspecified)	-4	5	0	-9	-2	-0.28	·
CCOC(=O)c1c(C2COc3ccccc3O2)csc1NC(=O)c1ccccc1 (stereo unspecified)	22	7	-1	2	0	0.11	·
Nc1cc(N)c(OCC(F)(F)F)cc1OCC(F)(F)F	2	88*	-1	102*	-2	-0.39	0
CN(C(=O)COC(=O)/C=C/c1ccc(F)cc1)c1c(N)n(Cc2ccccc2)c(=O)[nH]c1=O	-5	·	0	·	-2	·	·
C=C(C)COc1ccc(-c2[nH]ncc2Oc2ccccc2OCC)c(O)c1	·	39	1	107*	-2	-0.49	107*
CC(=O)c1ccc(S(=O)(=O)NC2CC(=O)N(c3cccc(F)c3)C2)cc1 (stereo unspecified)	-8	·	-1	·	-4	·	·
C=CCc1cc(C)ccc1OCC(O)CN1CCN(c2ccccc2)CC1 (stereo unspecified)	16	29	0	106*	-2	-1.1	96*
CCc1ccc(OCC(=O)N(CC)CC)cc1	-8	-7	5	-11	-2	-0.67	·
CCC(C)NC(=O)Cn1c(=O)n(-c2ccccc2)c(=O)c2ccc(C(=O)NCc3ccco3)cc21 (stereo unspecified)	·	-2	1	5	-2	-0.47	·
CCOc1cccc(CNCCO)c1OCc1ccc(Cl)cc1	-5	10	0	30	-2	0.36	·
O=C(OCn1ncc(Cl)c(Cl)c1=O)c1ccc(C(F)(F)F)cc1	64*	7	36	104*	-6	-3	116*
SMILES	T cruzi inh	Lmaj promast	CHOP UPR activ	CHOP inhibitor	UPR XBP1 act	Dynein transport	CHOP inh conf
CCCCn1c(N)c(N(C)C(=O)c2cc3c(s2)CCCCC3)c(=O)[nH]c1=O	·	·	2	·	1	·	·
CCSc1nc(-c2ccccc2)nc(C(Cl)Cl)n1	0	-4	27	106*	25	-0.39	84*
O=C(CCCN1C(=O)/C(=C\c2ccccc2)SC1=S)Nc1ccc(O)cc1	46	39	1	98*	-1	-0.94	18
Cc1cc(C(=O)NNC(=S)NC(=O)/C=C/c2ccccc2Cl)n[nH]1	-2	78*	0	108*	-2	-0.45	40
CC(C)(C)C(=O)/C=c1\[nH]c(=O)/c(=C\c2ccccc2F)s1	2	22	3	60	1	-0.71	·
O=C(NNc1ccccc1C(F)(F)F)c1sccc1Br	·	·	1	-1	3	0.88	·
COCCNC(=O)c1cc2sc3ccccc3c2s1	-7	-3	3	-7	0	-0.7	·
COc1ccc(C2CC(=O)c3cnc(N4CCN(Cc5ccccc5)CC4)nc3C2)cc1 (stereo unspecified)	37	-3	-2	65	-1	3.1	·
COc1ccc(C(OCC(O)CN2CCC(O)CC2)c2ccc(OC)cc2)cc1 (stereo unspecified)	3	·	-1	·	1	·	·
COc1cccc(N2CCN(c3ncnc4c3[nH]c3ccccc34)CC2C)c1 (stereo unspecified)	?	90*	-6	109*	-11	-0.81	117*
CNCc1ccccc1Sc1ccc(OC)cc1	9	9	0	11	-3	0.37	·
CSCc1ccc(C(=O)NC(C)c2cnn(-c3ccccn3)c2C)o1 (stereo unspecified)	-1	·	3	·	-6	·	·
CC(C)(C)c1ccc(OCCNC(=S)Nc2ccccc2)cc1	2	15	0	104*	2	-0.19	72*
CCOC(=O)C1=C(Cc2ccc(F)cc2)C(=O)c2ccccc2C1=O	-29	48	125*	108*	-2	-1.7	37
N#C/C(=C\c1ccc(OC(=O)c2ccc(Cl)s2)cc1)c1nc2ccccc2[nH]1	-19	7	9	107*	18	-0.0032	34
O=C1CSC(=S)N1N1C(=O)c2cccc([N+](=O)[O-])c2C1=O	-7	-4	1	8	0	-0.51	·
CCOC(=O)c1nnn(-c2nc(N(C)C)nc(N(C)C)n2)c1C	14	0	1	18	3	0.13	·
Cc1cc(C)cc(Oc2ccccc2C=O)c1	-2	4	-2	99*	14	-0.39	18
O=C(Nc1nc2cc3c(cc2s1)OCCO3)c1ccc(N2C(=O)CCC2=O)cc1	-1	·	-1	1	1	-1.4	·
